HePTP inh: inhibitors of human HePTP phosphatase, primary screen, biochemical, absorbance, leukemia target; recombinant HePTP phosphatase activity, OD absorbance; inhibition, % at 20 µM; actives 0.64% (n = 110,000); in the data active = inhibition above about 50%; inconclusive = no clear call, values can overlap the other calls
M1 ag: M1 muscarinic receptor agonists, primary screen, CHO-M1 cells, Fluo-4 calcium, agonist mode; Muscarinic acetylcholine receptor M1; Fluo-4 calcium fluorescence; hits give high values; B-score at 10 µM; actives 3% (n = 64,000); AID 626, 2007;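 active = fluorescence rise, raw or as B-score row- and column-corrected plate score, outside the 99.7% band of its plate's samples, either direction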
M1 antagonist: antagonists of rat M1 muscarinic receptor. Muscarinic acetylcholine receptor M1 (Rattus norvegicus), P08482. CHO-M1 cells, Fluo-4 calcium, ACh EC80 antagonist mode; hits give low values. B-score at 10 µM. actives 3.4% (n = 64,000). AID 628, 2007;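 active = calcium fluorescence response, raw or row-and-column corrected B-score, differing from the plate sample mean either way at a set confidence level, mostly lower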
RORA act: activators of orphan receptor RORA, primary screen, cell-based, luminescence | Nuclear receptor ROR-alpha (Homo sapiens), P35398 | activation, % at 10 µM | actives 1.5% (n = 65,000) | AID 560, 2006 | CHO-K1 Gal4-RORA LBD luciferase reporter; percent increase over mock-subtracted basal signal;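 active = activation above the mean of all tested compounds plus 3 SD, cut at about 49% in these data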
D1 mod: D1 CRE-luciferase signal change, two-sided – cell-based, HEK293 D1, dopamine EC30, D1 allosteric modulator project, primary screen; dopamine EC30 potentiation; actives deviate in either direction; B-score at 10 µM; actives 5.9% (n = 58,000); AID 641, 2007;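 active = luminescence count or its row- and column-corrected plate score outside the 99.7% band of the plate's sample wells, on either side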
Target sequence (P21728 whole entry, looked up): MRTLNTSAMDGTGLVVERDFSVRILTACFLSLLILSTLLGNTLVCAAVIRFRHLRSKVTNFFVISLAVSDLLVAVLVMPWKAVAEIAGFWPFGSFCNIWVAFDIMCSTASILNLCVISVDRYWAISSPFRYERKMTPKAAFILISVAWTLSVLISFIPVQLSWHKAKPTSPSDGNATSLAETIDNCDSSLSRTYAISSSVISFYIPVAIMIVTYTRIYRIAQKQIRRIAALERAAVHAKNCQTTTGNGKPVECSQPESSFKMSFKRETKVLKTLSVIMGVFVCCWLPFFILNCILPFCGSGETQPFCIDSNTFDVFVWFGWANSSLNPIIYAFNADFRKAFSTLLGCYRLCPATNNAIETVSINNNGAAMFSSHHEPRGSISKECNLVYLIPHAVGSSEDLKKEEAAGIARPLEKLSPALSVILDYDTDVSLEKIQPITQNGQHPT
SF-1 act: activators of human SF-1, primary screen, cell-based, CHO-K1, Gal4-SF-1 LBD, luciferase luminescence; Steroidogenic factor 1 (Homo sapiens), Q13285; CHO-K1 Gal4-SF-1 LBD luciferase reporter; % increase over DMSO SF-1-specific signal; actives 1.9% (n = 65,000); AID 522, 2006; activation, % at 10 µM;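 active = activation above the mean activation of all tested compounds plus 3 SD, cut at about 50% in these data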
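Material: Gal4–SF-1 LBD one-hybrid luciferase reporter in CHO-K1 cells | Amount: 4,000 cells per well | Compound dosing: 10 µM single point, 1% DMSO | Schedule: 20 h compound treatment, 37 °C | Measured by: SteadyLite luciferase luminescence | Evaluation: Percent activation versus DMSO | Control set: DMSO-treated SF-1-transfected cells as negative, DMSO-treated mock-transfected cells lacking SF-1 as background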
M1 ag confirm: rat M1 muscarinic receptor agonists, confirmation, CHO-M1 cells, Fluo-4 calcium, duplicate retest. fluorescence change (max-min) at 10 µM. Fluo-4 calcium fluorescence, agonist mode; actives lie on both sides. AID 1488, 2009. actives 19% (n = 1,700). shares compounds with M1 ag;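 active = fluorescence change differs from the solvent-only DMSO control mean at a set confidence level in both duplicate runs; inconclusive = differs from solvent-only control mean in just one of two runs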;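 note: an EC20 dose of acetylcholine follows compound addition during the same imaging run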
M4 ag counter: agonist activity at rat M4 receptor, confirmation, counter-screen for M1 allosteric modulator project, cell-based, agonist mode; shares compounds with M1 ag; CHO M4/Gqi5 cells, Fluo-4 calcium fluorescence; actives lie on both sides; fluorescence change (max-min) at 10 µM; actives 9% (n = 1,700); AID 1741, 2009;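 active = fluorescence change differing from the plate's solvent-only control wells at 99.7% confidence in both duplicates, whether higher or lower; inconclusive = differs from solvent controls in only one of two duplicates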
Hits are given with their value; i = inactive; ? = inconclusive; nt = no result shown. Shown are actives, neighbours in structure and some others; about 8.2% of the full set was active somewhere.

SMILES	HePTP inh	M1 ag	M1 antagonist	RORA act	D1 mod	SF-1 act	M1 ag confirm	M4 ag counter
COc1ccc(S(=O)(=O)N2CCN(Cc3ccccc3F)CC2)cc1	i	nt	nt	nt	nt	nt	nt	nt
O=C(CCS(=O)(=O)Cc1ccccc1)Nc1nc2c(s1)CCCC2	i	i	i	i	i	i	nt	nt
CCC(Oc1ccccc1)C(=O)Nc1nnc(C(F)(F)F)s1 (stereo not drawn)	i	nt	nt	i	i	i	nt	nt
CCn1cc(C(=O)Nc2cccc(C(=O)OC)c2)c(=O)c2ccc(C)nc21	i	i	i	i	i	i	nt	nt
COc1ccc2[nH]c(=O)c(CN(Cc3nnnn3Cc3ccc(F)cc3)CC3CCCO3)cc2c1 (stereo not drawn)	i	2.61	i	i	i	i	i	i
Cc1csc2nc(CSc3nncn3-c3ccccc3)c(Br)n12	i	i	i	i	i	i	nt	nt
CCCOc1cccc(C(=O)Nc2cccc(OC)c2)c1	i	nt	nt	nt	nt	nt	nt	nt
CCN1CCN(c2nc(SC)nc3sc4c(c23)CC(C)(C)OC4)CC1	i	i	i	i	i	i	nt	nt
CC1(C)Cc2c(c(-c3ccco3)[nH]c(=O)c2C#N)CS1	i	23.7	i	i	nt	i	i	i
O=C1C(=O)N(c2nc3ccccc3s2)C(c2ccccc2F)/C1=C(/O)c1ccccc1 (stereo not drawn)	i	nt	nt	nt	nt	nt	nt	nt
O=S(=O)(c1ccc(Oc2ncnc3scc(-c4ccccc4)c23)cc1)N1CCOCC1	i	7	i	i	nt	i	?	?
CCCc1nnc(NC(=O)c2c(O)c3c([nH]c2=O)CCCC3)s1	i	i	i	i	nt	i	nt	nt
COc1ccc(CCn2c(-c3ccco3)nc3ccccc3c2=O)cc1OC	i	11	-2.1	i	nt	i	?	-73
CCOC(=O)N1CCN(C(=O)c2ccc3c(=O)n(Cc4ccccc4)c(=S)[nH]c3c2)CC1	i	4.59	i	i	i	i	?	?
Cc1nnc(SC(C)C(=O)Nc2ccc(S(=O)(=O)N3CCCCCC3)cc2)s1 (stereo not drawn)	i	-2.5	i	i	i	i	?	?
CN(C)c1ccc(/C=C/c2ccncc2)cc1	i	9.96	i	73.4	i	i	111	150
CC(=O)N1CCc2cc(C(=O)CN3CCN(c4cccc(Cl)c4)CC3)ccc21	i	5.86	-2.97	i	-3.45	i	i	i
CCn1c(CCn2ccnc2C)n[nH]c1=S	i	52.8	-7.26	i	i	i	225	?
CCN1CCN(Cc2ccc(NC(=O)Nc3ccccc3)cc2)CC1	i	6.51	i	i	-5.76	i	i	i
O=C(c1ccc(Cn2c(=O)[nH]c3ccccc3c2=O)cc1)N1CCN(c2ccccn2)CC1	i	3.78	i	i	i	i	i	i
O=C1c2ccccc2-c2c1cccc2C(=O)N(CCO)CCO	i	i	i	i	i	i	nt	nt
COc1ccc2nc(NC(=O)C3CCCN(S(=O)(=O)c4cccs4)C3)sc2c1 (stereo not drawn)	i	nt	nt	i	nt	i	nt	nt
CCCOC1CCCN(C(=O)c2cc(Cl)c(Cl)cc2C(=O)O)C1 (stereo not drawn)	i	36.9	-3.43	i	i	i	329	i
CC(=O)NCCSCCNC(C)=O	i	i	i	i	i	i	nt	nt
O=C(Nc1cccc(S(=O)(=O)c2cccc(NC(=O)C3CC3)c2)c1)C1CC1	i	2.81	i	i	i	i	i	i
SMILES	HePTP inh	M1 ag	M1 antagonist	RORA act	D1 mod	SF-1 act	M1 ag confirm	M4 ag counter
COC(=O)c1c(NC(=O)CSc2n[nH]c(N)n2)sc(C)c1C	i	i	i	i	i	i	nt	nt
c1ccc(Cc2nnc3sc(-c4cccnc4)nn23)cc1	i	i	i	i	i	i	nt	nt
O=C(c1cc2ccccc2oc1=O)N1CCN(c2ccc([N+](=O)[O-])cc2)CC1	i	nt	nt	nt	nt	nt	nt	nt
Cc1ccc(C(=O)Nc2ccc(O)c(C(=O)O)c2)o1	i	i	i	i	i	i	nt	nt
O=C(CCCc1nc(-c2ccc(Cl)cc2)no1)N1CCOCC1	i	-2.5	i	i	i	i	?	-90
CC(=O)N1CCN(C2=Nc3cccc4cccc2c34)CC1	i	9.5	i	i	nt	i	101	92
CCOC(=O)C1CCN(C(=O)C2c3ccccc3C(=O)N(C)C2c2ccc(OC)cc2)CC1 (stereo not drawn)	i	10.1	i	i	i	i	?	i
CCN1CCN(c2nc(C)nc3c2sc(=S)n3C)CC1	i	-2.58	i	i	i	i	i	i
COc1ccc(OC)c(CCNC(=O)Cn2sc3nc(C)cc(C)c3c2=O)c1	i	7.98	i	i	i	i	?	i
CN(C)CCCOC(=O)c1ccccc1	i	nt	nt	nt	nt	nt	nt	nt
c1ccc2c(c1)nnn2Cc1nnc2sc(-c3ccncc3)nn12	i	i	i	i	i	i	nt	nt
CCN(C(=O)c1cccc(F)c1)c1ccccc1C	i	i	i	i	nt	i	nt	nt
O=C(CSc1ncc(-c2ccc(F)cc2)n1Cc1ccco1)Nc1nccs1	i	i	i	i	i	i	nt	nt
O=C(NCC1CCCO1)c1ccccc1-c1nc(-c2ccccc2)no1 (stereo not drawn)	i	2.37	i	i	nt	i	i	?
CCCc1[nH]nc2c1C(CCc1ccccc1)C(C#N)=C(N)O2 (stereo not drawn)	i	2.7	i	i	i	i	?	i
COCc1[nH]nc2c1C(c1ccccc1Cl)C(C#N)=C(N)O2 (stereo not drawn)	i	1.5	i	i	nt	i	i	i
Cc1cc(=O)oc2c1ccc1oc(/C(=N\O)c3ccc(Cl)cc3)c(C)c12	i	nt	nt	nt	nt	nt	nt	nt
O=C(CCC(=O)N1CCN(C2CCCCC2)CC1)Nc1nnc(C(F)(F)F)s1	i	i	i	i	nt	i	nt	nt
O=C(CCC(=O)c1cccs1)OCc1nc2ccccc2s1	i	i	i	i	i	i	nt	nt
O=C(Nc1ccncc1)c1ccccc1Oc1ccccc1	i	nt	nt	nt	nt	nt	nt	nt
